According to ChEMBL document CHEMBL3421571, “N-Oxide derivatives of 3-(3-pyridyl)-2-phosphonopropanoic acids as potential inhibitors of Rab geranylgeranylation” (Bioorg Med Chem Lett, 2015):
Calls of active or inactive are those of the source. The rule behind the calls is not given here.

Tests used:
[1] = target: T1, Farnesyl pyrophosphate synthase (Homo sapiens, UniProt P14324); assay: Inhibition of recombinant FDPS (unknown origin) assessed as decrease in […] level using GPP and [14C]IPP as substrate treated with enzyme for 10 mins prior to substrate challenge for 30 mins by liquid scintillation counting analysis
T1 sequence (P14324 whole entry): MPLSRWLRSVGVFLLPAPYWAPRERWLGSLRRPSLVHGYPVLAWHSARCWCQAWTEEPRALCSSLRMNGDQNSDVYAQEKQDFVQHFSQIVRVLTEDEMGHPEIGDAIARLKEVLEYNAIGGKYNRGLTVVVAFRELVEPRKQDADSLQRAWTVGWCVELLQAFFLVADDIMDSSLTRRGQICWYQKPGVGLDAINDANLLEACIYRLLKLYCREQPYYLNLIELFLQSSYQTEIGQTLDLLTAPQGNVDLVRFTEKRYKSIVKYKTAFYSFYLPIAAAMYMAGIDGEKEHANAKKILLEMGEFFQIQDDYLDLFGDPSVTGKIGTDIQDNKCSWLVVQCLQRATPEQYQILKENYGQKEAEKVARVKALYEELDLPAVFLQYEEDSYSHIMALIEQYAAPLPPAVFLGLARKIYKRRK

[2] = Inhibition of recombinant GGTase 2 (unknown origin) using recombinant Rab1A and [3H]GGPP as substrate after 20 mins in presence of recombinant REP-2 by liquid scintillation counting analysis; design: species or system Homo sapiens
[3] = target: Geranylgeranyl transferase type I (Homo sapiens) (UniProt P49354+P53609); assay: Inhibition of GGTase 1 in human RPMI8226 cells assessed as unmodified Rap1a accumulation at 5 mM incubated for 48 hrs by immunoblot method; format: cell-based; details: RPMI-8226
Outline: (§1)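 RPMI-8226 myeloma cells exposed 48 h to lovastatin (20 μM) or bisphosphonates (5 mM), untreated cells as reference. Whole-cell lysates made in RIPA buffer, membrane (detergent) fraction by Triton X-114 partitioning; immunoblotting with β-tubulin (lysate) or calnexin (detergent fraction) as loading controls. Rap1a antibody recognizes only unprenylated protein. Blots representative of two independent experiments.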

[4] = system: RPMI-8226; assay: Inhibition of GGTase 2 in human RPMI8226 cells assessed as reduction in membrane bound Rab6 protein at 5 mM incubated for 48 hrs by immunoblot method; format: cell-based; outline: as §1
[5] = system: RPMI-8226; assay: Induction of apoptosis in human RPMI8226 cells assessed as increase in PARP cleavage at 5 mM incubated for 48 hrs by immunoblot method; format: functional, cell-based; outline: as §1
[6] = system: RPMI-8226; assay: Induction of apoptosis in human RPMI8226 cells assessed as increase in caspase-3 cleavage at 5 mM incubated for 48 hrs by immunoblot method; format: functional, cell-based; outline: as §1
[7] = system: RPMI-8226; assay: Induction of endoplasmic reticulum stress in human RPMI8226 cells assessed as increase in calnexin cleavage at 5 mM incubated for 48 hrs by immunoblot method; format: functional, cell-based
[8] = system: RPMI-8226; assay: Inhibition of GGTase 2 in human RPMI8226 cells assessed as disruption of monoclonal protein trafficking by measuring accumulation of intracellular lambda light chain at 5 mM incubated for 48 hrs by ELISA; format: cell-based
Outline: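 RPMI-8226 cells treated 48 h with lovastatin (20 μM) or bisphosphonates (5 mM); intracellular lambda light chain quantified by ELISA, expressed as percentage of untreated control (mean + SD, n=3); unpaired two-tailed t-test against untreated cells.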

[9] = system: RPMI-8226; assay: Induction of apoptosis in human RPMI8226 cells assessed as increase in PARP cleavage at 20 uM incubated for 48 hrs by immunoblot method; format: functional, cell-based; outline: as §1
[10] = system: RPMI-8226; assay: Induction of apoptosis in human RPMI8226 cells assessed as increase in caspase-3 cleavage at 20 uM incubated for 48 hrs by immunoblot method; format: functional, cell-based; outline: as §1

| IC50 [1] [µM] | IC50 [2] [µM] | inhibition [3] | SMILES | inhibition [4] | Activity [5] | Activity [6] | Activity [7] | inhibition [8] | Activity [9] | Activity [10] |
| --- | --- | --- | --- | --- | --- | --- | --- | --- | --- | --- |
| 200 | 700 | inactive | O=C(O)C(O)(Cc1cccnc1)P(=O)(O)O (stereo unspecified) | Active | Active | Active | Active | Active |  |  |
| 2000 | 1800 | inactive | O=C(O)C(O)(Cc1ccc[n+]([O-])c1)P(=O)(O)O (stereo unspecified) | Active |  |  |  | Active |  |  |
| > 2000 | 800 | inactive | O=C(O)C(Cc1ccc[n+]([O-])c1)P(=O)(O)O (stereo unspecified) | inactive | Active | Active | Active | inactive |  |  |

Further lines, the molecule ahead of its results:

| SMILES | IC50 [1] [µM] | IC50 [2] [µM] | inhibition [3] | inhibition [4] | Activity [5] | Activity [6] | Activity [7] | inhibition [8] | Activity [9] | Activity [10] |
| --- | --- | --- | --- | --- | --- | --- | --- | --- | --- | --- |
| O=C(O)C(Cc1cccnc1)P(=O)(O)O (stereo unspecified) | 1000 | 1100 | inactive | Active | Active | Active | Active | inactive |  |  |
| CC[C@H](C)C(=O)O[C@H]1C[C@@H](C)C=C2C=C[C@H](C)[C@H](CC[C@@H]3C[C@@H](O)CC(=O)O3)[C@H]21 |  |  |  |  |  |  |  |  | Active | Active |
